# OX1R antag-1 = antagonists of human orexin 1 receptor (OX1R); OX1R-expressing cells, FRET antagonist read-out; 1.8% of 330,000 active; Orexin/Hypocretin receptor type 1 (Homo sapiens), O43613; inhibition, % at 6.6 µM; in the data active means inhibition mostly above about 38%, no sharp cut-off; inactive means mostly below about 40%;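 further: 0% = agonist challenge alone and 100% = reference antagonist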
# OX1R antag-2 = OX1R (HCRTR1) antagonists, primary screen, fluorescence, CHO/OX1R cells, Fluo-8 calcium, orexin A. Fluo-8 calcium fluorescence. inhibition, % at 5 µM. 0.43% of 330,000 active;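 active means inhibition above its plate's threshold, mean inhibition of all tested compounds on the plate plus 3 SD, cut at about 37% in these data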;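 further: 0% = orexin A challenge wells and 100% = SB-334867-A antagonist wells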
# TAAR1 antagonist = human TAAR1 antagonists, primary screen, Fluo-8 calcium fluorescence, CHO RD-HGA16 cells; Trace amine-associated receptor 1 (Homo sapiens), Q96RJ0; antagonist; inhibition, % at 3 µM; 1.5% of 360,000 active; AID 624466, 2012;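 active means inhibition above a per-plate cutoff, the mean inhibition of test compounds on that plate plus 3 SD, cut at about 49% in these data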;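 further: 0% = DMSO plus EC80 beta-PEA response and 100% = DMSO alone without agonist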
# Target sequence (Q96RJ0 whole entry, looked up): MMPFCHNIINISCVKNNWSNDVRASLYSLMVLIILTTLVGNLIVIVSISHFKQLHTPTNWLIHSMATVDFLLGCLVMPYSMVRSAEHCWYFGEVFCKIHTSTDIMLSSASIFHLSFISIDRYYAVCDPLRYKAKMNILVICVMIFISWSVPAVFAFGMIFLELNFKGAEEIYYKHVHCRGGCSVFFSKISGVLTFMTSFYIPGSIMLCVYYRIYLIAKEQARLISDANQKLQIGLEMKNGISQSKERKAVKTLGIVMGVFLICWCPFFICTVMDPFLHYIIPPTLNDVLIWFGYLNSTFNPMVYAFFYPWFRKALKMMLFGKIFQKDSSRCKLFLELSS
#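 Test system: RD-HGA16 CHO cells with stable hTAAR1 and Gα16 / Probe or stimulus: EC80 β-phenethylamine stimulus / Times: seeding 17-24 h prior, 75-min 37 °C, 30-min RT dye loading / Detection: Fluo-8 calcium-sensitive fluorescence / Read-out basis: % inhibition scaled between DMSO and EC80 PEA controls / Repeats: singlicate, one well per test compound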
# CHO parental Ca = ATP-evoked calcium signal inhibitors, parental CHO, primary screen, counter-screen for OX1R antagonist project, cell-based, fluorescence, Fluo-8 calcium dye. parental CHO-K1, ATP-induced calcium, Fluo-8 fluorescence. inhibition, % at 5.6 µM. 0.63% of 330,000 active. AID 463079, 2010;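 active means inhibition above that plate's mean sample inhibition plus 3 SD, cut at about 26% in these data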;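 further: 0% = ATP-challenged DMSO wells and 100% = DMSO wells without ATP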
#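 Test system: parental CHO cells; detection: calcium-sensitive Fluo-8 fluorescence; evaluation: percent inhibition of calcium signal; also added: ATP as calcium-mobilizing challenge; repeats: one well per compound; control set: ATP-challenged DMSO wells low, unchallenged DMSO wells high; compound: single nominal dose of 5.6 µM per compound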
# GalR3 antag = GalR3 antagonists in HEK293 cells, primary screen, cell-based, fluorescence readout; Galanin receptor type 3 (Homo sapiens), O60755; AID 651719, 2012; 0.44% of 360,000 active; HEK293 GalR3-CNG cAMP membrane potential fluorescence; galR3 body fused to GalR1 C-terminus; inhibition, % at 3 µM;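 active means inhibition above the screen-wide average plus 3 SD, cut at about 13% in these data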;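 further: forskolin and galanin both at EC90 stimulate the cells; cAMP rise reported by CNG channel membrane potential dye signal; 0% = forskolin plus galanin with DMSO and 100% = forskolin alone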
# Target sequence (O60755 1-299 limits assumed): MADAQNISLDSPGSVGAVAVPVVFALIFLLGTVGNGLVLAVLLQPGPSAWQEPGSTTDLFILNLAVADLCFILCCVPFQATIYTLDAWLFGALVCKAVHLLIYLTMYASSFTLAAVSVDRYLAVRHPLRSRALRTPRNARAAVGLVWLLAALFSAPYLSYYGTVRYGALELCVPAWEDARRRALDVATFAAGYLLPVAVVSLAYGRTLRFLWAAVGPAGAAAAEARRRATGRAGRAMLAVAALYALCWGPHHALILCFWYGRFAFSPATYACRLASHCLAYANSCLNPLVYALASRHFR
# TAAR1 ag = human TAAR1 agonists, primary screen, Fluo-8 calcium fluorescence, CHO RD-HGA16 cells; Trace amine-associated receptor 1 (Homo sapiens), Q96RJ0; vehicle wells 0%, saturating PEA agonist 100%; activation, % at 3 µM; 0.99% of 360,000 active; AID 624467, 2012;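 active means activation above the mean activation of all test compounds in the run plus 3 SD, cut at about 38% in these data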
#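 test system = CHO RD-HGA16 cells carrying human TAAR1 plus Gα16 | schedule = 17-24 h seeding, 75 min 37 °C dye, 30 min RT | compound dosing = 3 µM single concentration | control set = DMSO and PEA EC100 | replicates = n 1 | signal = Fluo-8 fluorescence, 5 s baseline then 140 s kinetic read | measure = percent activation vs PEA EC100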
# * marks the source's active call; other numbers are inactive results; . = no result given. This is a sample that favours compounds with a hit; in the whole collection about 4.2% have one here.
SMILES,OX1R antag-1,OX1R antag-2,TAAR1 antagonist,CHO parental Ca,GalR3 antag,TAAR1 ag
Cc1ccc(-n2ncc3c(SCc4ccccn4)ncnc32)c(C)c1,34.5,-19.4,-8.5,-11.5,5.5,-1.6
Cc1ccc2cc3c(N)c(C(=O)N4CCOCC4)sc3nc2c1,34.4,-32.0,7.8,-17.9,-2.4,6.6
COc1ccc(NS(=O)(=O)c2ccc(C(=O)N(C)Cc3cccs3)cc2)cc1,.,.,34.4,.,-2.9,45.0*
COc1ccc(Cl)cc1NC(=O)CSc1nc(C)cc(C)n1,11.9,-26.7,0.2,-11.4,-2.3,3.3
COc1cc2c(C#CCCO)c(-c3ccsc3)oc(=O)c2cc1OC,61.4*,-6.3,31.5,-17.1,-7.7,8.1
O=C(Nc1ccn(Cc2ccccc2F)n1)c1ccc(COc2ccccc2Cl)cc1,29.0,18.9,54.9*,13.2,-8.2,8.9
CCn1c(SCc2nc(CC(=O)Nc3ccccc3OC)no2)nnc1-c1cccs1,70.5*,-5.5,-1.6,-15.9,-3.7,7.7
CCOC(=O)C1=C(CCc2ccccc2)NC(=O)NC1c1cccc([N+](=O)[O-])c1 (configuration not stated),26.1,-9.6,42.1,-10.8,0.6,7.5
Clc1ccc(-c2ccc(C=Nc3ccc(N4CCOCC4)cc3)o2)c(Cl)c1,20.3,-9.2,-24.8,-13.4,-5.2,30.3
CCOC(=O)c1ccc(NC(=O)CCOc2ccc(C)cc2)cc1,-2.2,-11.1,-8.2,-10.8,-6.8,2.4
Cc1ccccc1NC(=S)NCCc1ccccn1,3.5,-16.4,-1.9,-1.6,4.6,60.2*
Cc1nc(Br)c(Br)n1Cc1ccccc1,.,.,-21.4,.,-4.7,2.8
NC(c1csc(Nc2ccc(C(=O)c3ccccc3)cc2)n1)C1CCCCC1 (configuration not stated),.,.,41.4,.,-2.2,45.6*
CCC(C)[C@H](NC(=O)c1cc2cc(Cl)ccc2n1C)C(=O)N1CCC(C(=O)O)CC1 (some centres not stated),8.5,-21.1,-0.9,-8.6,-9.5,-2.2
COc1cccc(/C=N/Nc2nc3ccccc3n3cnnc23)c1O,67.0*,-5.9,-0.9,-2.3,-3.9,4.9
COc1ccc(CNC(=O)N2[C@H]3CC[C@@H]2C=C(c2ccc(F)cc2OCc2ccccc2)C3)cc1OC,.,.,49.0*,.,-4.1,8.0
Cc1cc2c(cc1C)C(c1cccc(F)c1)CC(=O)N2 (configuration not stated),.,.,0.8,.,-7.8,4.3
COc1ccc(CCNC(=O)c2ccc(Cl)cc2Cl)cc1OC,23.6,-22.6,7.8,-16.9,-5.1,1.7
CC1(C)CC(C(CC(=O)O)c2ccccc2)CCO1 (configuration not stated),-1.7,-8.1,0.1,-13.1,-2.3,1.9
CN(C)c1ccc(/C=C/C(=O)c2ccc3c(c2)OCO3)cc1,11.5,112.5*,39.9,47.7*,-6.0,26.9
O=C(COC(=O)/C=C/c1cnc2ccccc2n1)NCC(F)(F)F,23.8,-14.3,-2.6,-14.7,-1.4,17.5
CC(NC(=O)c1ccco1)C(=O)N1CCN(C(c2ccccc2)c2ccccc2)CC1 (configuration not stated),14.2,-22.8,-1.3,-5.2,-2.9,5.5
COc1ccc(-c2n[nH]c(C)c2-c2ccc(Cl)cc2)c(O)c1OC,69.3,-7.7,54.2*,-10.3,-3.2,19.4
NC(CO)c1csc(NC(=O)Nc2cccc(Cl)c2)n1 (configuration not stated),.,.,-2.9,.,-7.1,3.0
O=C(Nc1ccc2[nH]c(=O)[nH]c2c1)c1ccc([N+](=O)[O-])o1,43.0*,-2.1,3.9,-7.2,-5.3,0.9
SMILES,OX1R antag-1,OX1R antag-2,TAAR1 antagonist,CHO parental Ca,GalR3 antag,TAAR1 ag
O=C(c1ccc(-c2ccccc2Cl)o1)N1CCCCCCC1,.,.,12.1,.,-5.1,12.3
CCOc1ccccc1NC(=O)CCNS(=O)(=O)c1cccc2nsnc12,67.4*,-20.9,-8.4,-10.7,0.4,0.7
COC(=O)C1=C(C)NC(=S)NC1c1ccc(-c2cc(Cl)ccc2Cl)o1 (configuration not stated),55.5*,-14.7,-30.3,-0.9,-7.4,5.5
COc1cc(CN2CCC(C(=O)NC(c3ccccc3)c3ccsc3)CC2)cc(OC)c1 (configuration not stated),.,.,1.9,.,-6.3,44.0*
Cc1cc(C)c(C)c(SCC(=O)Nc2oc(C)c3c(C)n[nH]c(=O)c23)c1C,23.9,-40.4,-9.5,-26.2,1.7,1.6
O=C(NC(N1CCOCC1)C(Cl)(Cl)Cl)c1cc([N+](=O)[O-])cc([N+](=O)[O-])c1 (configuration not stated),72.7*,3.0,13.2,-5.7,-3.8,4.6
COc1ccc(OC)c(NC(=O)c2cc(-c3cc(C)ccc3O)n[nH]2)c1,.,.,28.9,.,-14.5,6.3
COc1ccc(CCNS(=O)(=O)c2ccc(-n3cnnn3)c(OC)c2)cc1OC,8.6,-21.2,-26.6,-14.2,-0.1,8.1
O=C(Nc1ccccc1F)C1CCCN1S(=O)(=O)c1ccc(Cl)cc1 (configuration not stated),46.2*,26.8,-17.4,-17.0,-4.9,-0.6
O=C(CCN1C(=O)/C(=C/c2ccccc2Cl)SC1=S)Nc1ccccn1,65.2*,-40.2,45.4,-12.8,1.1,5.2
O=C1c2cccc3cccc(c23)C(=O)N1c1cccnc1,48.1*,-16.3,-27.2,-14.7,-2.0,5.0
CCOc1ccccc1OCC(=O)OCC(=O)NNC(=O)c1ccc([N+](=O)[O-])cc1,54.9*,-3.6,-13.3,-10.7,-2.2,2.2
COc1ccc(CN2C[C@@H](CO)O[C@@H](n3cnc4c(NCc5ccc(F)cc5)ncnc43)C2)cc1,.,.,2.6,.,-8.1,4.6
CC1CCN(C2=C(NS(=O)(=O)c3ccc(Br)cc3)C(=O)c3ccccc3C2=O)CC1,56.4*,-36.4,15.3,-26.2,0.0,0.3
COc1cc(/C=N/NC(=O)c2nnn(-c3nonc3N)c2C)ccc1OCc1ccc(Cl)cc1,.,.,2.9,.,-6.5,0.2

# From PubChem
